{"source": "ChEMBL document CHEMBL5331146", "about": "“Evaluating Alkaline Phosphatase-Instructed Self-Assembly of d-Peptides for Selectively Inhibiting Ovarian Cancer Cells” (J Med Chem, 2023)", "key": {"OVSAHO [1]": {"tested_on": "OVSAHO", "test": "Cytotoxicity against human OVSAHO cells assessed as inhibition of cell growth incubated for 72 hrs by MTT assay", "assay_type": "functional, cell-based", "procedure,_shortened": "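OVSAHO cells incubated 72 h with each EISA substrate across a concentration series; viability measured and IC50 derived.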"}, "OVSAHO [2]": {"tested_on": "OVSAHO", "test": "Cytotoxicity against human OVSAHO cells assessed as enhancement in cell growth inhibition at 20 uM incubated for 24 hrs in presence of 1 to 20 uM ethyl (2-((cyanocarbonyl)(2,4-dimethoxyphenyl)amino)-2-(thiophen-2-yl)acetyl)glycinate by MTT assay", "assay_type": "functional, cell-based", "procedure,_shortened": "(§1)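 OVSAHO cells are co-treated for 24 h with the EISA substrate at a fixed 20 μM plus the partner drug over its concentration range. Viability is compared with substrate alone and drug alone. Significance is given as p thresholds (ns, *, **, ***).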"}, "[3]": {"test": "Cytotoxicity against CHOK cells assessed as inhibition of cell growth incubated for 72 hrs by MTT assay", "assay_type": "functional, cell-based", "settings": "Cricetulus griseus", "procedure,_shortened": "(§2)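 Cell viability after 72 h continuous exposure of each ovarian or CHO cell line to the substrate over a concentration series. IC50 is taken from the 72 h viability curves.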"}, "OVSAHO [4]": {"tested_on": "OVSAHO", "test": "Cytotoxicity against human OVSAHO cells assessed as enhancement in cell growth inhibition at 20 uM incubated for 24 hrs in presence of 50 to 200 nM methyl (5R,7R,8S)-7-hydroxy-8-methyl-15-oxo-5,6,7,8,14,15-hexahydro-13H-16-oxa-4b,8a,14-triaza-5,8-methanodibenzo[b,h]cycloocta[jkl]cyclopenta[e]-as-indacene-7-carboxylate by MTT assay", "assay_type": "functional, cell-based", "procedure,_shortened": "as §1"}, "[5]": {"test": "Cytotoxicity against mouse GEMM 4306 cells assessed as inhibition of cell growth incubated for 72 hrs by MTT assay", "assay_type": "functional, cell-based", "settings": "GEMM 4306, 72 h", "procedure,_shortened": "as §2"}, "OVSAHO [6]": {"tested_on": "OVSAHO", "test": "Cytotoxicity against human OVSAHO cells assessed as enhancement in cell growth inhibition at <5 uM incubated for 24 to 72 hrs in presence of doxorubicin by MTT assay", "assay_type": "functional, cell-based", "settings": "time 24-72 hrs", "procedure,_shortened": "(§3)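 OVSAHO cells are exposed to a series of substrate concentrations combined with doxorubicin, alongside each agent alone. Viability is read at 24 h, 48 h and 72 h. Single-agent doxorubicin was also run at 1.25, 2.5 and 5 μM. Significance is given as p thresholds.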"}, "OVSAHO [7]": {"tested_on": "OVSAHO", "test": "Cytotoxicity against human OVSAHO cells assessed as cell viability at 20 uM incubated for 24 hrs in presence of doxorubicin by MTT assay (reference value: 120%)", "assay_type": "functional", "settings": "read-out: Activity"}, "OVSAHO [8]": {"tested_on": "OVSAHO", "test": "Cytotoxicity against human OVSAHO cells assessed as enhancement in cell growth inhibition at 20 uM incubated for 24 hrs in presence of 1.25 to 5 uM 3-((4-(tert-butyl)phenyl)sulfonyl)acrylonitrile by MTT assay", "assay_type": "functional, cell-based", "procedure,_shortened": "as §1"}, "OVSAHO [9]": {"tested_on": "OVSAHO", "test": "Cytotoxicity against human OVSAHO cells assessed as enhancement in cell growth inhibition at 20 uM incubated for 24 hrs in presence of 25 to 50 uM talazoparib by MTT assay", "assay_type": "functional, cell-based", "procedure,_shortened": "as §1"}, "OVSAHO [10]": {"tested_on": "OVSAHO", "test": "Cytotoxicity against human OVSAHO cells assessed as enhancement in cell growth inhibition at 20 uM incubated for 24 hrs in presence of 2.5 to 10 uM paclitaxel by MTT assay", "assay_type": "functional, cell-based", "procedure,_shortened": "as §1"}, "OVSAHO [11]": {"tested_on": "OVSAHO", "test": "Cytotoxicity against human OVSAHO cells assessed as enhancement in cell growth inhibition at 20 uM incubated for 24 hrs in presence of 25 to 50 uM Bortezomib by MTT assay", "assay_type": "functional, cell-based", "procedure,_shortened": "as §1"}, "OVSAHO [12]": {"tested_on": "OVSAHO", "test": "Cytotoxicity against human OVSAHO cells assessed as enhancement in cell growth inhibition at 20 uM incubated for 24 hrs in presence of 1.25 to 2.5 uM cisplatin by MTT assay", "assay_type": "functional, cell-based", "procedure,_shortened": "as §1"}, "[13]": {"test": "Cytotoxicity against human A2780-Res cells assessed as inhibition of cell growth incubated for 72 hrs by MTT assay", "assay_type": "functional, cell-based", "procedure,_shortened": "as §2"}, "OVSAHO [14]": {"tested_on": "OVSAHO", "test": "Cytotoxicity against human OVSAHO cells assessed as enhancement in cell growth inhibition at 10 to 20 uM incubated for 24 to 72 hrs in presence of doxorubicin by MTT assay", "assay_type": "functional, cell-based", "settings": "dose 10-20 µM, time 24-72 hrs", "procedure,_shortened": "as §3"}, "OVSAHO [15]": {"tested_on": "OVSAHO", "test": "Cytotoxicity against human OVSAHO cells assessed as enhancement in cell growth inhibition at 20 uM incubated for 24 hrs in presence of 0.5 to 2 uM 2-((4-(cyclopropanecarbonyl)piperazin-1-yl)methyl)benzo[d]isothiazol-3(2H)-one by MTT assay", "assay_type": "functional, cell-based", "procedure,_shortened": "as §1"}, "OVSAHO [16]": {"tested_on": "OVSAHO", "test": "Cytotoxicity against human OVSAHO cells assessed as inhibition of cell growth at 1.25 to 5 uM incubated for 24 hrs by MTT assay relative to control", "assay_type": "functional", "design": "scale not given: the % may be the effect or the level left", "settings": "dose 1.25-5 µM", "procedure,_shortened": "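OVSAHO cells treated with doxorubicin alone at 1.25, 2.5 and 5 μM for 24 h; cell viability measured.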"}}, "note": "Activity calls are given as the source filed them. Square brackets hold non-standard residues; d marks the D form. Peptide text beside a SMILES is read from it. * marks the point of attachment. d(pY) = N[C@H](Cc1ccc(OP(=O)(O)O)cc1)C(=O)O; Acetyl(2-naphthyl) = O=C(Cc1ccc2ccccc2c1)*"}
{"smiles": "COC(=O)CC[C@@H](NC(=O)[C@@H](Cc1ccc(OP(=O)(O)O)cc1)NC(=O)[C@@H](Cc1ccccc1)NC(=O)[C@@H](Cc1ccccc1)NC(=O)[C@@H](CC(C)C)NC(=O)Cc1ccc2ccccc2c1)C(=O)OC", "values": [{"measurement": "IC50", "setting": "OVSAHO [1]", "value": "> 200", "unit": "µM"}]}
{"smiles": "COC(=O)CC[C@@H](NC(=O)[C@@H](Cc1ccc(OP(=O)(O)O)cc1)NC(=O)[C@@H](Cc1ccccc1)NC(=O)[C@@H](Cc1ccccc1)NC(=O)[C@H](CC(C)C)NC(=O)Cc1ccc2ccccc2c1)C(=O)OC", "values": [{"measurement": "IC50", "setting": "OVSAHO [1]", "value": 46.9, "unit": "µM"}]}
{"smiles": "COC(=O)CC[C@@H](NC(=O)[C@@H](Cc1ccc(OP(=O)(O)O)cc1)NC(=O)[C@@H](Cc1ccccc1)NC(=O)[C@@H](Cc1ccccc1)NC(=O)[C@@H](Cc1ccccc1)NC(=O)Cc1ccc2ccccc2c1)C(=O)OC", "values": [{"measurement": "IC50", "setting": "OVSAHO [1]", "value": "> 200", "unit": "µM"}]}
{"smiles": "COC(=O)CC[C@@H](NC(=O)[C@@H](Cc1ccc(OP(=O)(O)O)cc1)NC(=O)[C@H](CC(C)C)NC(=O)[C@@H](Cc1ccccc1)NC(=O)[C@@H](Cc1ccccc1)NC(=O)Cc1ccc2ccccc2c1)C(=O)OC", "values": [{"measurement": "IC50", "setting": "OVSAHO [1]", "value": 70.5, "unit": "µM"}]}
{"smiles": "COC(=O)CC[C@@H](NC(=O)[C@@H](Cc1ccc(OP(=O)(O)O)cc1)NC(=O)[C@@H](Cc1ccccc1)NC(=O)[C@@H](Cc1ccccc1)NC(=O)Cc1ccc2ccccc2c1)C(=O)OC", "note": "({Acetyl(2-naphthyl)}-[dF][dF][d(pY)][dE](OMe)-OMe)", "values": [{"measurement": "Activity", "setting": "OVSAHO [2]", "value": "inactive"}, {"measurement": "IC50", "setting": "[3]", "value": "> 200", "unit": "µM"}, {"measurement": "Activity", "setting": "OVSAHO [4]", "value": "Active"}, {"measurement": "IC50", "setting": "[5]", "value": "> 200", "unit": "µM"}, {"measurement": "Activity", "setting": "OVSAHO [6]", "value": "inactive"}, {"measurement": "viability at 20 µM", "setting": "OVSAHO [7]", "value": 20, "unit": "%"}, {"measurement": "Activity", "setting": "OVSAHO [8]", "value": "Active"}, {"measurement": "Activity", "setting": "OVSAHO [9]", "value": "inactive"}, {"measurement": "Activity", "setting": "OVSAHO [10]", "value": "inactive"}, {"measurement": "Activity", "setting": "OVSAHO [11]", "value": "inactive"}, {"measurement": "Activity", "setting": "OVSAHO [12]", "value": "Active"}, {"measurement": "IC50", "setting": "[13]", "value": "> 200", "unit": "µM"}, {"measurement": "Activity", "setting": "OVSAHO [14]", "value": "Active"}, {"measurement": "Activity", "setting": "OVSAHO [15]", "value": "inactive"}]}
{"smiles": "COc1cccc2c1C(=O)c1c(O)c3c(c(O)c1C2=O)C[C@@](O)(C(=O)CO)C[C@@H]3O[C@H]1C[C@H](N)[C@H](O)[C@H](C)O1", "note": "[DOXORUBICIN]", "values": [{"measurement": "Activity", "setting": "OVSAHO [16]", "value": "~75", "unit": "%"}]}
